From ChEMBL document CHEMBL1944633, “A new generation of radiofluorinated pyrimidine-2,4,6-triones as MMP-targeted radiotracers for positron emission tomography” (J Med Chem, 2012)

Tests used:
[1] = biological target: Neutrophil collagenase (Homo sapiens, UniProt P22894); experiment: Inhibition of MMP8 using (7-methoxycoumarin-4-yl)acetyl-Pro-Leu-Gly-Leu-(3-(2,4-dinitrophenyl)-L-2,3-diaminopropionyl)Ala-Arg-NH2 as substrate preincubated for 30 mins measured after 10 mins by fluorescence analysis
Sequence of Neutrophil collagenase (P22894 whole entry): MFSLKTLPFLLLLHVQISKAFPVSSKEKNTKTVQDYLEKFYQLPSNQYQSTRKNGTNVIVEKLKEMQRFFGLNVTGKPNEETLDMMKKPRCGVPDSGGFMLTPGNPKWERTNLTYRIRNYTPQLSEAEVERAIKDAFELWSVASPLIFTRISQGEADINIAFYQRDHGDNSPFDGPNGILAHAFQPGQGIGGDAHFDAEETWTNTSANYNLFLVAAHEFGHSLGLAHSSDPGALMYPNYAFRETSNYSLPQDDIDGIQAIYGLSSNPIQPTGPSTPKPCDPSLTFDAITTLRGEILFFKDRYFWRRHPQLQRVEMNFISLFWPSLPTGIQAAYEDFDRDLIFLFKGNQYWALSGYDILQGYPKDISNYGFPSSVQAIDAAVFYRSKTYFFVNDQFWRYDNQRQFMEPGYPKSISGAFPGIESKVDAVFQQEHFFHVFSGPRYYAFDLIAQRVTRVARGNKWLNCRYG
Outline: (§1)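 Activated enzyme at 2 nM preincubated with inhibitor (10 pM to 1 mM) for 30 min at 37 °C in 50 mM Tris-HCl pH 7.5, 0.2 M NaCl, 5 mM CaCl2, 20 μM ZnSO4, 0.05% Brij 35. Fluorogenic peptide substrate added (10 μL of 50 μM stock to 90 μL mix). Fluorescence read at ex 330/em 390 nm. Rates taken from initial 10 min; IC50 by nonlinear regression of rate versus concentration.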

[2] = Octanol-water partition coefficient, log D of the compound at pH 7.4 by gamma counter; type: physicochemical
Outline: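 About 20 kBq radioligand shaken 1 min at room temperature in equal volumes (0.5 mL) of PBS pH 7.4 and 1-octanol. Phases separated by centrifugation (3000 rpm, 2 min). Three 100 μL samples per layer gamma-counted. log D7.4 = log(cpm octanol/cpm PBS). Two independent experiments in triplicate, mean ± standard deviation.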

[3] = biological target: Collagenase 3 (Homo sapiens, UniProt P45452); experiment: Inhibition of MMP13 using (7-methoxycoumarin-4-yl)acetyl-Pro-Leu-Gly-Leu-(3-(2,4-dinitrophenyl)-L-2,3-diaminopropionyl)Ala-Arg-NH2 as substrate preincubated for 30 mins measured after 10 mins by fluorescence analysis; outline: as §1
[4] = biological target: 72 kDa type IV collagenase (Homo sapiens, UniProt P08253); experiment: Inhibition of MMP2 using (7-methoxycoumarin-4-yl)acetyl-Pro-Leu-Gly-Leu-(3-(2,4-dinitrophenyl)-L-2,3-diaminopropionyl)Ala-Arg-NH2 as substrate preincubated for 30 mins measured after 10 mins by fluorescence analysis
Sequence of 72 kDa type IV collagenase (P08253 whole entry): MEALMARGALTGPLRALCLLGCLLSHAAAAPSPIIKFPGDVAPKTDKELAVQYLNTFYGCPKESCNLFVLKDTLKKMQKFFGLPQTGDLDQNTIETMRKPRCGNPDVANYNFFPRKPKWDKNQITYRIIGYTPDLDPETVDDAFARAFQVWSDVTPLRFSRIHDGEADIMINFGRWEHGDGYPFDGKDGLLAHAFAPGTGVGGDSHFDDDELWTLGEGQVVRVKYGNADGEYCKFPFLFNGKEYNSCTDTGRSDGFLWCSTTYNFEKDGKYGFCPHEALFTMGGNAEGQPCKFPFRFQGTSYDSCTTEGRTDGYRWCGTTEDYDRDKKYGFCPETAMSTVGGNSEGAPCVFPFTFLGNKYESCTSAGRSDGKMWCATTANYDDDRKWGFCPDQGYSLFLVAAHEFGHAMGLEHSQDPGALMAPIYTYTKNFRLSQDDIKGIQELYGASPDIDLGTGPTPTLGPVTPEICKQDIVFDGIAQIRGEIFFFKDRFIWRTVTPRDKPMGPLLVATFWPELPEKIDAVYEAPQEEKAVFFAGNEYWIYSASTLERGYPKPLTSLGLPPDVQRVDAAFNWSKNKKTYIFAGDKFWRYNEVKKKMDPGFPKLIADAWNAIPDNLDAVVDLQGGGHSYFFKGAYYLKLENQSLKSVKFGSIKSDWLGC
Outline: (§2)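 Activated enzyme at 2 nM preincubated with inhibitor (10 pM to 1 mM) for 30 min at 37 °C in 50 mM Tris-HCl pH 7.5, 0.2 M NaCl, 5 mM CaCl2, 20 μM ZnSO4, 0.05% Brij 35. Fluorogenic peptide substrate added (10 μL of 50 μM stock to 90 μL mix).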

[5] = biological target: Matrix metalloproteinase-9 (Homo sapiens, UniProt P14780); experiment: Inhibition of MMP9 using (7-methoxycoumarin-4-yl)acetyl-Pro-Leu-Gly-Leu-(3-(2,4-dinitrophenyl)-L-2,3-diaminopropionyl)Ala-Arg-NH2 as substrate preincubated for 30 mins measured after 10 mins by fluorescence analysis; outline: as §2
Sequence of Matrix metalloproteinase-9 (P14780 whole entry): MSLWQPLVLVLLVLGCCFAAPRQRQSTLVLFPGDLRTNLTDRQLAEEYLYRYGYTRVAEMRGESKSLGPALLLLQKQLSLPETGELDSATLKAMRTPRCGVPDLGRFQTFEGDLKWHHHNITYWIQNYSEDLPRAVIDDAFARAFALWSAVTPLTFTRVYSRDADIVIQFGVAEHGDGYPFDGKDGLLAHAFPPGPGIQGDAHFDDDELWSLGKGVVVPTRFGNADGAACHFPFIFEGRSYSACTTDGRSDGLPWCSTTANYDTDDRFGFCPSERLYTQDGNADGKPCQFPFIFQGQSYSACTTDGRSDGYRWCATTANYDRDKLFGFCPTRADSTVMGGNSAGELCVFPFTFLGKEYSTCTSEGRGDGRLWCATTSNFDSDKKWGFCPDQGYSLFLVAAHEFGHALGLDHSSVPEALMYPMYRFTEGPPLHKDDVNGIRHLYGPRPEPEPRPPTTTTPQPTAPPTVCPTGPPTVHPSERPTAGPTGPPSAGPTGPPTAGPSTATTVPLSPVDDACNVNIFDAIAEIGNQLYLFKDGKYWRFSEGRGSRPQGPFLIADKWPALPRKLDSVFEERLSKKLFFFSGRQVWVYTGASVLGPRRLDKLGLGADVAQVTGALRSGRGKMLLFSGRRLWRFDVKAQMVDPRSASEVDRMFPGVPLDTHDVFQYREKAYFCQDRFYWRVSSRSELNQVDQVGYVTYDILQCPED

[6] = Drug uptake in BALB/c mouse skeleton at 5 to 8 MBq measured after 60 mins by CT scanning; type: ADME; settings: in vivo, 1 h
Outline: (§3)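 Balb/c mice (19–27 g) under isoflurane (1.5%/0.3 L/min) on a heating pad, tail-vein catheter. 5–8 MBq radiotracer in 100 μL with 150 μL saline flush, injected iv 30 s after scan start. Dynamic list-mode small-animal PET for 60 min, iterative resolution-recovery reconstruction. CT acquired afterwards (80 μm). CT-guided volumes of interest gave time–activity curves as %ID.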

[7] = Drug uptake in BALB/c mouse urinary bladder at 5 to 8 MBq measured after 60 mins by CT scanning; type: ADME, tissue-based; settings: in vivo, 1 h; outline: as §3
[8] = system: Lung; experiment: Drug uptake in BALB/c mouse lung at 5 to 8 MBq measured after 60 mins by CT scanning; type: ADME; settings: in vivo, 1 h; outline: as §3
[9] = system: Kidney; experiment: Drug uptake in BALB/c mouse kidney at 5 to 8 MBq measured after 60 mins by CT scanning; type: ADME; settings: in vivo, 1 h; outline: as §3
[10] = system: Intestine; experiment: Drug uptake in BALB/c mouse intestine at 5 to 8 MBq measured after 60 mins by CT scanning; type: ADME, tissue-based; settings: in vivo, 1 h; outline: as §3
[11] = system: Liver; experiment: Drug uptake in BALB/c mouse liver at 5 to 8 MBq measured after 90 to 120 mins post injection by CT scanning; type: ADME; settings: in vivo
[12] = system: Brain; experiment: Drug uptake in BALB/c mouse brain at 5 to 8 MBq measured after 60 mins by CT scanning; type: ADME, tissue-based; settings: in vivo, 1 h; outline: as §3
[13] = system: Liver; experiment: Drug uptake in BALB/c mouse liver at 5 to 8 MBq measured after 10 to 15 mins post injection by CT scanning; type: ADME; settings: in vivo
[14] = Drug uptake in BALB/c mouse gallbladder at 5 to 8 MBq measured after 60 mins by CT scanning; type: ADME, Gall bladder; settings: in vivo, 1 h; outline: as §3
[15] = system: Heart; experiment: Drug uptake in BALB/c mouse heart at 5 to 8 MBq measured after 60 mins by CT scanning; type: ADME, tissue-based; settings: in vivo, 1 h; outline: as §3
[16] = system: Liver; experiment: Drug uptake in BALB/c mouse liver at 5 to 8 MBq measured after 60 mins by CT scanning; type: ADME; settings: in vivo, 1 h; outline: as §3
[17] = system: Serum; experiment: Stability of the compound in human serum at 5MBq measured up to 120 mins by HPLC analysis; type: ADME, cell-free; settings: 2 h
Outline: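 PBS-formulated radioligand (20 μL, 5 MBq) added to 200 μL human serum at 37 °C. 20 μL aliquots taken at 10, 20, 30, 60, 90 and 120 min and quenched in methanol/CH2Cl2 (1:1, 100 μL). Samples centrifuged 2 min; organic layer analysed by radio-HPLC (10–90% CH3CN/water, 0.1% TFA gradient).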

Row | SMILES | IC50 [1] | IC50 [3] | IC50 [4] | IC50 [5] | also measured
1 | O=C1NC(=O)C(c2ccc(Oc3ccccc3)cc2)(N2CCN(CC[18F])CC2)C(=O)N1 | 138 nM | 645 nM | – | – | logD [2]: 2.15
2 | O=C1NC(=O)C(NCc2cn(CCOCCOCCOCCF)nn2)(c2ccc(Oc3ccccc3)cc2)C(=O)N1 | 48 nM | 87 nM | 64 nM | 41 nM | –
3 | O=C1NC(=O)C(c2ccc(Oc3ccccc3)cc2)(N2CCN(CCOCCOCCOCCn3cc(COC(=O)c4ccc(F)cc4)nn3)CC2)C(=O)N1 | 27 nM | 7 nM | 22 nM | 23 nM | –
4 | O=C1NC(=O)C(c2ccc(-c3ccccc3)cc2)(N2CCN(c3ccc([N+](=O)[O-])cc3)CC2)C(=O)N1 | – | – | 23 nM | 7 nM | logD [2]: 2.15
5 | O=C1NC(=O)C(c2ccc(Oc3ccccc3)cc2)(N2CCN(CCOCCOCCOCCn3cc(CCCCOc4cccnc4F)nn3)CC2)C(=O)N1 | 116 nM | 40 nM | 52 nM | 60 nM | –
6 | CN(Cc1cn(CCOCCOCCOCCN2CCN(C3(c4ccc(Oc5ccccc5)cc4)C(=O)NC(=O)NC3=O)CC2)nn1)S(=O)(=O)c1ccc(F)cc1 | 15 nM | 21 nM | 12 nM | 7 nM | –
7 | O=C1NC(=O)C(c2ccc(Oc3ccccc3)cc2)(N2CCN(CCOCCOCCOCCOCc3cn(CCF)nn3)CC2)C(=O)N1 | 58 nM | 51 nM | 58 nM | 27 nM | –
8 | O=C1NC(=O)C(c2ccc(Oc3ccccc3)cc2)(N2CCN(c3cccc(F)n3)CC2)C(=O)N1 | 129 nM | 48 nM | 203 nM | 9 nM | –
9 | O=C1NC(=O)C(c2ccc(Oc3ccccc3)cc2)(N2CCN(CCOCCOCCOCCn3cc(CNS(=O)(=O)c4ccc(F)cc4)nn3)CC2)C(=O)N1 | 19 nM | 23 nM | 13 nM | 20 nM | –
10 | O=C1NC(=O)C(c2ccc(Oc3ccccc3)cc2)(N2CCN(CCOCCOCCOCCOCc3cn(CCOCCOCCOCCOc4cccnc4F)nn3)CC2)C(=O)N1 | 107 nM | 605 nM | 202 nM | 56 nM | –
11 | O=C1NC(=O)C(c2ccc(Oc3ccccc3)cc2)(N2CCN(CCOCCOCCOCCOCc3cn(CC[18F])nn3)CC2)C(=O)N1 | – | – | – | – | Drug uptake [6]: Active; Drug uptake [7]: Active; Drug uptake [8]: Not Active; Drug uptake [9]: Active; logD [2]: 0.78; Drug uptake [10]: Active; Drug uptake [11]: Active; Drug uptake [12]: Not Active; Drug uptake [13]: Active; Drug uptake [14]: Active; Drug uptake [15]: Not Active; Drug uptake [16]: Active; Stability [17]: Stable
12 | O=C1NC(=O)C(NCc2cn(CCOCCOCCOCCOc3cccnc3F)nn2)(c2ccc(Oc3ccccc3)cc2)C(=O)N1 | 49 nM | 9 nM | 29 nM | 10 nM | –
13 | O=C1NC(=O)C(c2ccc(Oc3ccccc3)cc2)(N2CCN(CCOCCOCCOCCOCCOCCOCCOCCOCc3cn(CCF)nn3)CC2)C(=O)N1 | 150 nM | 94 nM | 44 nM | 74 nM | –
14 | O=C1NC(=O)C(c2ccc(Oc3ccccc3)cc2)(N2CCN(CCOCCOCCOCCNC(=O)c3ccc(F)cc3)CC2)C(=O)N1 | 15 nM | 16 nM | 5 nM | 4 nM | –
